Experimental data pooled from the literature.
Each line is one published result; the experiments were not run side by side. Values after ≈ are worked out from the molar mass of the structure shown.
Read-out: microbial growth

Structure (SMILES) | organism | method | strain | MIC
CC1(C)S[C@@H]2[C@H](NC(=O)[C@H](N)c3ccc(O)cc3)C(=O)N2[C@H]1C(=O)O | Enterobacter cloacae | broth dilution | ATCC13047 | > 64 µg/mL
COc1ccc(N=Nc2c(N)nn3c(-c4ccco4)cc(-c4ccc(OCc5ccccc5)cc4)nc23)cc1 | Enterobacter cloacae | – | ATCC23355 | 7.81 µg/mL (≈ 15.1 µM)
Cc1ccc2[nH]nc(-c3nnc(Nc4ccc(F)cc4)s3)c2c1 | Serratia marcescens | – | ATCC8100 | 56.9 µg/mL (≈ 175 µM)
C[C@@H](O)[C@H]1C(=O)N2C(C(=O)O)=C(SCCN=CN)C[C@H]12 | Enterobacter cloacae | broth dilution | ATCC13047 | 2 µg/mL (≈ 6.68 µM)
COc1ccc(N=Nc2c(N)nn3c(-c4ccc(Cl)cc4Cl)cc(-c4ccc(OCc5ccccc5)cc4)nc23)cc1 | Enterobacter cloacae | – | ATCC23355 | 62.5 µg/mL (≈ 105 µM)
Cc1ccc2[nH]nc(-c3nnc(Nc4ccc([N+](=O)[O-])cc4)s3)c2c1 | Serratia marcescens | – | ATCC8100 | 56.2 µg/mL (≈ 159 µM)
Nc1nn2c(-c3ccc(Cl)cc3Cl)cc(-c3ccc(OCc4ccccc4)cc3)nc2c1N=Nc1ccc(F)cc1 | Enterobacter cloacae | – | ATCC23355 | 15.6 µg/mL (≈ 26.7 µM)
CCCCCCC#Cc1cncc(-c2nnc(SCc3ccc(Cl)cc3)n2CCCN)c1 | Enterobacter cloacae | broth dilution | DSM30054 | > 64 µg/mL
CC[C@H]1OC(=O)[C@H](C)[C@@H](O[C@H]2C[C@@](C)(OC)[C@@H](O)[C@H](C)O2)[C@H](C)[C@@H](O[C@@H]2O[C@H](C)C[C@H](N(C)C)[C@H]2O)[C@](C)(O)C[C@@H](C)CN(C)[C@H](C)[C@@H](O)[C@]1(C)O | Enterobacter cloacae | broth dilution | ATCC13047 | 4 µg/mL (≈ 5.34 µM)
Cc1ccc(N=Nc2c(N)nn3c(-c4ccco4)cc(-c4ccc(OCc5ccccc5)cc4)nc23)cc1 | Enterobacter cloacae | – | ATCC23355 | 31.3 µg/mL (≈ 62.5 µM)
CCCCCCC#Cc1cncc(-c2nnc(SCc3ccc([N+](=O)[O-])cc3)n2CCCN)c1 | Enterobacter cloacae | broth dilution | DSM30054 | > 64 µg/mL
Cc1ccc2[nH]nc(-c3nnc(Nc4cc(Cl)cc(Br)c4)s3)c2c1 | Serratia marcescens | – | ATCC8100 | 250 µg/mL (≈ 595 µM)
CCCCCCC#Cc1cncc(-c2nnc(SCc3ccc([N+](=O)[O-])o3)n2CCCN)c1 | Enterobacter cloacae | broth dilution | DSM30054 | > 64 µg/mL
Cc1ccc2[nH]nc(-c3nnc(Nc4ccc(Cl)c(Cl)c4)s3)c2c1 | Serratia marcescens | – | ATCC8100 | 110 µg/mL (≈ 292 µM)
CCCCCCC#Cc1cncc(-c2nnc(SCc3cc([N+](=O)[O-])cc([N+](=O)[O-])c3)n2CCCN)c1 | Enterobacter cloacae | broth dilution | DSM30054 | > 64 µg/mL
Cc1cc(O)cc(Nc2nnc(-c3n[nH]c4ccc(C)cc34)s2)c1 | Serratia marcescens | – | ATCC8100 | 125 µg/mL (≈ 370 µM)
